Screens from PubChem BioAssay.
Shown are actives, neighbours in structure and some others; about 1.1% of the full set was active somewhere.
SR-BI HDL uptake: inhibitors of SR-BI mediated HDL lipid uptake, primary screen, ldlA[mSR-BI] cells, fluorescence, single point. inhibition, % at 12.5 µM. 0.96% of 320,000 active. Scavenger receptor class B member 1 (Mus musculus), Q61009. ldlA[mSR-BI] CHO cells, DiI-HDL uptake fluorescence, 3 h;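 active = mean replicate inhibition of at least 70% and a set share of replicates each scoring 70 or more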;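 also: 0% = median of neutral control wells and 100% = median of positive control wells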
CDK5 p35 inh: inhibitors of human CDK5/p35 kinase, primary screen, biochemical, single concentration | Cyclin-dependent kinase 5 (Homo sapiens) + Cyclin-dependent kinase 5 activator 1 (Homo … | Recombinant CDK5/p35, ADP-Glo luminescence, 60 min | inhibition, % at 10 µM | 0.01% of 330,000 active | AID 488839, 2010;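 active = highest replicate inhibition of at least 50% and at least 75% of replicates reaching 50%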;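 also: plate controls were DMSO neutral control for no effect and GW8510 at 10 µM for full effect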
GSK3B inh: human GSK3beta kinase inhibitors, primary screen, biochemical, cell-free homogeneous, HTS. Glycogen synthase kinase-3 beta (Homo sapiens), P49841. GST-GSK3beta kinase, ADP-Glo luminescence, 60 min; stronger effect = lower value. activity score (negative = inhibition), % at 10 µM. 0.038% of 300,000 active;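 active = more than half of replicate wells score below -50%, meaning over 50% inhibition versus plate controls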;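 also: 0% = median DMSO wells and -100% = median GW8510 positive control wells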
Target sequence (P49841 whole entry, looked up): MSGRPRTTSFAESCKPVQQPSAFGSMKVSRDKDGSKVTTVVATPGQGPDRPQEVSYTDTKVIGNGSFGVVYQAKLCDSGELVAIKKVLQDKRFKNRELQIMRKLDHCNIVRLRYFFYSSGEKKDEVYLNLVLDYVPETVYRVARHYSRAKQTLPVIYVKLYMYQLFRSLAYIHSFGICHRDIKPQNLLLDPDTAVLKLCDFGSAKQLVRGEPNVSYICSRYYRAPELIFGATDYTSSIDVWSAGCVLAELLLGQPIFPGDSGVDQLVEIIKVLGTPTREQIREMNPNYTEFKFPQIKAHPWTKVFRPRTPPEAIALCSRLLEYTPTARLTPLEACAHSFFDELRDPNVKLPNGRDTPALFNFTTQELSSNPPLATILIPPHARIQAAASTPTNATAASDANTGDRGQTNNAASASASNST
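Test system – GST-tagged human GSK3beta kinase, cell-free · Incubation – 60 min enzyme reaction, room temperature · Signal – ADP-Glo luminescence · Also added – peptide substrate and ATP at 25 µM · Controls – DMSO neutral wells and GW8510 at 20 µM as positive · Buffer or medium – Tris/MgCl2 kinase buffer · Measure – Luminescence-derived activity versus plate DMSO and GW8510 wells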
SR-BI DiI-HDL act: activators of SR-BI mediated DiI-HDL uptake, primary screen, ldlA[mSR-BI] CHO cells, DiI fluorescence; 3 h; 100 = double the neutral-control signal; activation, % at 12.5 µM; 0.096% of 320,000 active;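 active = mean replicate activation of at least 60% and every replicate at or above 60%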;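 also: 0% = median plate neutral-control signal and 100% = twice that signal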
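System: CHO ldlA[mSR-BI] cells / Medium: HEPES-buffered (25 mM, pH 7.4) F12 plus 0.5% BSA / Probe or stimulus: labelled HDL, 10 µg/mL / Doses: single compound concentration, delivered by pin transfer / Schedule: 3 h, 37 °C / Measured by: DiI fluorescence, bottom read / Measure: cell-associated DiI fluorescence as measure of HDL uptake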
GSK3 alpha inh: blockers of GSK3A enzyme activity – biochemical, luminescence, cell-free homogeneous, HTS, primary screen | Glycogen synthase kinase-3 alpha (Homo sapiens), P49840 | GSK-3 alpha kinase, ADP-Glo luminescence, 60 min | inhibition, % at 10 µM | 0.1% of 320,000 active | AID 2650, 2010;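 active = more than half of replicates show inhibition above 20%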;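 also: GST-tagged GSK-3 alpha with peptide substrate and 25 µM ATP; 0% = DMSO neutral wells and 100% = GW8510 positive control wells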
* marks the source's active call; other numbers are inactive results; i = inactive; ? = inconclusive; / = no result shown.

SMILES | SR-BI HDL uptake | CDK5 p35 inh | GSK3B inh | SR-BI DiI-HDL act | GSK3 alpha inh
CCN(CC)CC(O)Cn1c(C)c(-c2ccccc2)c2cc([N+](=O)[O-])ccc21 (configuration not stated) | 89.1* | 2.0 | 2.8 | -89.1 | -1.0
O=C(CN(c1cccc(Br)c1)S(=O)(=O)c1ccccc1)N/N=C/c1cc([N+](=O)[O-])ccc1O | 124.1* | -1.7 | 4.9 | -124.1 | -1.4
Cn1cccc1/C=N\NC(=O)c1cncc(Br)c1 | / | / | 2.6 | / | -1.2
COc1cc(/C=C(\C#N)c2nc3ccc(C)cc3[nH]2)c([N+](=O)[O-])cc1OC | 48.1 | 0.1 | -1.3 | -48.1 | -1.3
Oc1ccc(/C=N/Nc2nc(-c3ccc(Cl)cc3)cc(C(F)(F)F)n2)cc1 | 80.4* | 0.7 | 3.9 | -80.4 | -3.6
CCOC(=O)C1=C(CN2CCC(C)CC2)NC(=O)NC1c1ccc(Cl)cc1 (configuration not stated) | 77.8* | -1.8 | -0.3 | -77.8 | -2.5
CCOc1ccc(NS(=O)(=O)c2ccc(C(=O)NCC(c3ccco3)N3CCCC3)cc2)cc1 (configuration not stated) | -8.8 | -0.4 | / | 8.8 | 2.2
O=[N+]([O-])c1cc(Br)c(Nc2ccccc2)c([N+](=O)[O-])c1 | 0.7 | 1.4 | -1.6 | -0.7 | -2.5
C/C(=N\NC(=O)c1cc2ccccc2cc1O)c1cccs1 | -6.5 | 5.0 | -3.0 | 6.5 | 4.9
O=C(Nc1cccc(-c2csc(Nc3ccccc3)n2)c1)c1cc([N+](=O)[O-])cc(C(F)(F)F)c1 | 96.9* | -2.1 | 0.2 | -96.9 | -1.5
O=C(Nc1ccccc1Cl)c1ccc2c(c1)N(Cc1ccc(F)cc1)C(=O)CS2=O (configuration not stated) | 82.2* | 1.3 | -0.9 | -82.2 | /
COc1ccc(NC(=O)Nc2cccc3ccccc23)c(OC)c1 | 71.1* | -0.2 | -2.1 | -71.1 | -5.5
CC(=O)Nc1cccc(NC(=O)/C=C/c2ccc(S(=O)(=O)N3CCOCC3)cc2)c1 | 57.0 | -0.1 | / | -57.0 | -0.6
CC(C)OCCCN1C(=O)c2[nH]nc(-c3ccccc3O)c2C1c1cccc(Cl)c1 (configuration not stated) | 72.2* | -1.1 | 2.4 | -72.2 | -2.0
CCOc1ccc2[nH]c(C(=O)N/N=C/c3ccccc3OC)cc2c1 | 42.5 | 0.2 | -5.9 | -42.5 | -0.1
Cc1cccc(N2CCN(S(=O)(=O)c3ccc(-c4ccc(=O)[nH]n4)o3)CC2)c1C | -11.2 | -1.0 | 1.8 | 11.2 | 4.3
COc1ccc(-c2sc3ccc(OC)cc3c2-c2ccc(OC)c(F)c2)cc1 | 59.5 | 0.9 | / | -59.5 | -0.2
CC1C(=O)C(C)C(c2cc(Br)ccc2O)NC1c1cc(Br)ccc1O (configuration not stated) | 82.6* | 1.3 | / | -82.6 | /
COc1ccc(CC(=O)NC2CCS(=O)(=O)C2)cc1 (configuration not stated) | -5.3 | -0.4 | 2.6 | 5.3 | -8.0
CON/C=C(\C=Nc1ccc(Cl)cc1)c1ncc(C(F)(F)F)cc1Cl | 73.0* | 0.9 | -6.2 | -73.0 | 6.8
O=C(c1cc(-c2ccncc2)nc2c(Cl)cccc12)N1CCN(c2ccccc2F)CC1 | 72.8* | 3.3 | -1.2 | -72.8 | 0.7
COc1ccc2sc(-c3ccc(SC)cc3)c(-c3ccc(O)cc3)c2c1 | 75.9* | 0.7 | / | -75.9 | -2.1
COc1ccc(-c2cc3cc(OC)c(OC)cc3c(C)n2)cc1 | 80.1* | -4.5 | 4.7 | -43.4 | -2.0
COC(=O)/C(=C\Nc1ccc(Oc2ccc(F)cc2F)nc1)NC(=O)c1ccccc1 | / | / | 2.8 | / | -0.7
O=C(CSc1nc2ccccc2c(=O)n1-c1ccccc1)N/N=C/C=C/c1ccccc1[N+](=O)[O-] | 27.7 | -1.5 | 0.1 | -27.7 | -0.1
SMILES | SR-BI HDL uptake | CDK5 p35 inh | GSK3B inh | SR-BI DiI-HDL act | GSK3 alpha inh
O=C(Nc1ccc(-c2csc(Nc3ccc(Cl)cc3)n2)cc1)c1cc([N+](=O)[O-])cc(C(F)(F)F)c1 | 106.0* | 0.9 | 1.1 | -106.0 | 1.3
COc1cccc(-c2csc(NC(=O)Nc3ccccc3)n2)c1 | 77.3* | 0.6 | 0.7 | -77.3 | -3.5
O=C(Nc1ccccc1)Nc1nc(-c2ccccc2)cs1 | -215.8 | 0.6 | -0.2 | ? | -1.7
O=C(C1=C[C@H](c2csc3ccccc23)C[C@H](OCc2ccc(CO)cc2)O1)N1CCCCCCC1 | / | / | 8.7 | / | -0.2
Cc1ccc(C(=O)N/N=C/c2c(O)ccc3ccccc23)cn1 | 92.9* | 0.5 | 0.1 | -92.9 | 0.5
NC(=O)C(=O)NN=C1C2CC3CC(C2)CC1C3 | -2.8 | 0.6 | -3.0 | 2.8 | 0.7
O=C(Nc1c2c(nn1-c1ccccc1)CS(=O)C2)c1ccc(S(=O)(=O)N2CCOCC2)cc1 (configuration not stated) | -31.9 | 1.1 | 0.5 | 31.9 | -1.4
CC(C)C(C(=O)NCC1CCCO1)N(C(=O)CNS(=O)(=O)c1ccccc1)c1ccc(F)cc1 (configuration not stated) | / | 0.0 | 0.3 | / | 0.9
CC(C)n1ncc2c(C(=O)Nc3ccc(S(C)(=O)=O)cc3)cc(C3CC3)nc21 | 29.3 | -0.3 | / | -29.3 | 4.6
COCc1cc(CN(C)C(=O)c2oc3c(F)cccc3c2C)[nH]n1 | -18.6 | 0.9 | 1.9 | 18.6 | 1.0
Cn1c(=O)c2c(nc3sccn32)n(C)c1=O | -68.7 | -6.6 | -3.3 | 68.7* | -1.1
CCc1ccc(C(=O)/C=C/c2ccc([N+](=O)[O-])o2)cc1 | 13.4 | 0.5 | 0.7 | -13.4 | 1.2
NC1=C(c2ccc([N+](=O)[O-])cc2)C(=O)CO1 | -8.1 | 1.0 | -1.1 | 8.1 | 0.0
O=C(NNC(=O)c1cc2ccccc2cc1O)c1cccs1 | 115.0* | 0.7 | 1.5 | -115.0 | -1.8
O=C(Nc1ccccc1)c1ccc(Nc2c([N+](=O)[O-])cc([N+](=O)[O-])c3ccccc23)cc1 | 87.8* | 0.3 | -3.8 | -87.8 | -0.6
C=CCN1C2CCCC1CC(NC(=S)Nc1ccc(Cl)cc1)C2 (configuration not stated) | 5.4 | -0.5 | 0.0 | -5.4 | 1.1
CCOC(=O)c1cc2c(C(F)(F)F)cc(-c3ccccc3)nc2o1 | 76.5* | -2.4 | 2.1 | -76.5 | -0.8
Cc1ccc(C(=O)Nc2cccc(C(=O)N/N=C/c3ccc(F)cc3)c2)cc1 | 75.9* | 0.4 | 2.8 | -75.9 | -1.2
N#CC1(c2ccc(NC(=O)c3ccccc3F)cc2)CCCC1 | 22.9 | 3.4 | -1.1 | -22.9 | -0.3
Cc1ccc(NC(=O)/C=C/c2ccc(S(=O)(=O)N3CCOCC3)cc2)cc1S(=O)(=O)N(C)C | 85.8* | 1.8 | / | -85.8 | /
Cn1c(-c2ccccc2)c(/C=N/NC(=O)c2ccc(O)cc2)c2ccccc21 | / | -1.6 | -1.0 | / | -3.6
CCOc1ccc2ccccc2c1/C=N\NC(=O)c1ccc([N+](=O)[O-])cc1 | 78.4* | 0.3 | 5.1 | -78.4 | -3.3
